Species: Bos taurus
Assay: Thermal denaturation (deltaTm) of compound against calf thymus DNA was measured
Assay type: ADME
Settings: cattle, in vitro
Method in brief: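 Calf thymus DNA (MW 100 000–500 000) in 0.01 M phosphate, 5 × 10^-3 M EDTA, pH 7.0; drug 7 × 10^-4 M, DNA nucleotide 7 × 10^-3 M; 259 nm absorbance read at 0.25–1.0 °C steps; Tm taken at 50% hyperchromicity; ΔTm = complex Tm minus DNA Tm.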

Structure (SMILES)	Delta Tm
Cc1c2oc3c(C)c(O)c(N)c(C(=O)N[C@@H]4C(=O)N[C@H](C(C)C)C(=O)N5CCC[C@H]5C(=O)N(C)CC(=O)N(C)[C@@H](C(C)C)C(=O)O[C@@H]4C)c3nc-2c(C(=O)N[C@@H]2C(=O)N[C@H](C(C)C)C(=O)N3CCC[C@H]3C(=O)N(C)CC(=O)N(C)[C@@H](C(C)C)C(=O)O[C@@H]2C)cc1=N	8.2
Cc1c2oc3c(C)c(OCc4ccc(Cl)cc4)cc(C(=O)N[C@@H]4C(=O)N[C@H](C(C)C)C(=O)N5CCC[C@H]5C(=O)N(C)CC(=O)N(C)[C@@H](C(C)C)C(=O)O[C@@H]4C)c3nc-2c(C(=O)N[C@@H]2C(=O)N[C@H](C(C)C)C(=O)N3CCC[C@H]3C(=O)N(C)CC(=O)N(C)[C@@H](C(C)C)C(=O)O[C@@H]2C)c(N)c1=O	0
Cc1c2oc3c(C)c(OCc4ccc(Cl)c(Cl)c4)cc(C(=O)N[C@@H]4C(=O)N[C@H](C(C)C)C(=O)N5CCC[C@H]5C(=O)N(C)CC(=O)N(C)[C@@H](C(C)C)C(=O)O[C@@H]4C)c3nc-2c(C(=O)N[C@@H]2C(=O)N[C@H](C(C)C)C(=O)N3CCC[C@H]3C(=O)N(C)CC(=O)N(C)[C@@H](C(C)C)C(=O)O[C@@H]2C)c(N)c1=O	0
CCOc1cc(C(=O)N[C@@H]2C(=O)N[C@H](C(C)C)C(=O)N3CCC[C@H]3C(=O)N(C)CC(=O)N(C)[C@@H](C(C)C)C(=O)O[C@@H]2C)c2nc3c(C(=O)N[C@@H]4C(=O)N[C@H](C(C)C)C(=O)N5CCC[C@H]5C(=O)N(C)CC(=O)N(C)[C@@H](C(C)C)C(=O)O[C@@H]4C)c(N)c(=O)c(C)c-3oc2c1C	5.9
Cc1c2oc3c(C)c(OCc4ccc([N+](=O)[O-])cc4)cc(C(=O)N[C@@H]4C(=O)N[C@H](C(C)C)C(=O)N5CCC[C@H]5C(=O)N(C)CC(=O)N(C)[C@@H](C(C)C)C(=O)O[C@@H]4C)c3nc-2c(C(=O)N[C@@H]2C(=O)N[C@H](C(C)C)C(=O)N3CCC[C@H]3C(=O)N(C)CC(=O)N(C)[C@@H](C(C)C)C(=O)O[C@@H]2C)c(N)c1=O	0
CCCCCCNc1c(C(=O)N[C@@H]2C(=O)N[C@H](C(C)C)C(=O)N3CCC[C@H]3C(=O)N(C)CC(=O)N(C)[C@@H](C(C)C)C(=O)O[C@@H]2C)c2nc3c(C(=O)N[C@@H]4C(=O)N[C@H](C(C)C)C(=O)N5CCC[C@H]5C(=O)N(C)CC(=O)N(C)[C@@H](C(C)C)C(=O)O[C@@H]4C)ccc(C)c3oc-2c(C)c1=O	0
CCCCCCCOc1cc(C(=O)N[C@@H]2C(=O)N[C@H](C(C)C)C(=O)N3CCC[C@H]3C(=O)N(C)CC(=O)N(C)[C@@H](C(C)C)C(=O)O[C@@H]2C)c2nc3c(C(=O)N[C@@H]4C(=O)N[C@H](C(C)C)C(=O)N5CCC[C@H]5C(=O)N(C)CC(=O)N(C)[C@@H](C(C)C)C(=O)O[C@@H]4C)c(N)c(=O)c(C)c-3oc2c1C	0
CCCCCCCCCNc1c(C(=O)N[C@@H]2C(=O)N[C@H](C(C)C)C(=O)N3CCC[C@H]3C(=O)N(C)CC(=O)N(C)[C@@H](C(C)C)C(=O)O[C@@H]2C)c2nc3c(C(=O)N[C@@H]4C(=O)N[C@H](C(C)C)C(=O)N5CCC[C@H]5C(=O)N(C)CC(=O)N(C)[C@@H](C(C)C)C(=O)O[C@@H]4C)ccc(C)c3oc-2c(C)c1=O	0
Cc1c2oc3c(C)ccc(C(=O)N[C@@H]4C(=O)N[C@H](C(C)C)C(=O)N5CCC[C@H]5C(=O)N(C)CC(=O)N(C)[C@@H](C(C)C)C(=O)O[C@@H]4C)c3nc-2c(C(=O)N[C@@H]2C(=O)N[C@H](C(C)C)C(=O)N3CCC[C@H]3C(=O)N(C)CC(=O)N(C)[C@@H](C(C)C)C(=O)O[C@@H]2C)c(NCCCN)c1=O	6.2
Cc1c2oc3c(C)ccc(C(=O)N[C@@H]4C(=O)N[C@H](C(C)C)C(=O)N5CCC[C@H]5C(=O)N(C)CC(=O)N(C)[C@@H](C(C)C)C(=O)O[C@@H]4C)c3nc-2c(C(=O)N[C@@H]2C(=O)N[C@H](C(C)C)C(=O)N3CCC[C@H]3C(=O)N(C)CC(=O)N(C)[C@@H](C(C)C)C(=O)O[C@@H]2C)c(NCCCCN)c1=O	1.8
Cc1c2oc3c(C)ccc(C(=O)N[C@@H]4C(=O)N[C@H](C(C)C)C(=O)N5CCC[C@H]5C(=O)N(C)CC(=O)N(C)[C@@H](C(C)C)C(=O)O[C@@H]4C)c3nc-2c(C(=O)N[C@@H]2C(=O)N[C@H](C(C)C)C(=O)N3CCC[C@H]3C(=O)N(C)CC(=O)N(C)[C@@H](C(C)C)C(=O)O[C@@H]2C)c(NCCCCCN)c1=O	1.1
Cc1c2oc3c(C)ccc(C(=O)N[C@@H]4C(=O)N[C@H](C(C)C)C(=O)N5CCC[C@H]5C(=O)N(C)CC(=O)N(C)[C@@H](C(C)C)C(=O)O[C@@H]4C)c3nc-2c(C(=O)N[C@@H]2C(=O)N[C@H](C(C)C)C(=O)N3CCC[C@H]3C(=O)N(C)CC(=O)N(C)[C@@H](C(C)C)C(=O)O[C@@H]2C)c(NCCCCCCCCCCN)c1=O	6.6
CCCOc1cc(C(=O)N[C@@H]2C(=O)N[C@H](C(C)C)C(=O)N3CCC[C@H]3C(=O)N(C)CC(=O)N(C)[C@@H](C(C)C)C(=O)O[C@@H]2C)c2nc3c(C(=O)N[C@@H]4C(=O)N[C@H](C(C)C)C(=O)N5CCC[C@H]5C(=O)N(C)CC(=O)N(C)[C@@H](C(C)C)C(=O)O[C@@H]4C)c(N)c(=O)c(C)c-3oc2c1C	3.5
CCCCOc1cc(C(=O)N[C@@H]2C(=O)N[C@H](C(C)C)C(=O)N3CCC[C@H]3C(=O)N(C)CC(=O)N(C)[C@@H](C(C)C)C(=O)O[C@@H]2C)c2nc3c(C(=O)N[C@@H]4C(=O)N[C@H](C(C)C)C(=O)N5CCC[C@H]5C(=O)N(C)CC(=O)N(C)[C@@H](C(C)C)C(=O)O[C@@H]4C)c(N)c(=O)c(C)c-3oc2c1C	2.7
Cc1c2oc3c(C)c(O)c(N)c(C(=O)N[C@@H]4C(=O)N[C@H](C(C)C)C(=O)N5CCC[C@H]5C(=O)N(C)CC(=O)N(C)[C@@H](C(C)C)C(=O)O[C@@H]4C)c3nc-2c(C(=O)N[C@@H]2C(=O)N[C@H](C(C)C)C(=O)N3CCC[C@H]3C(=O)N(C)CC(=O)N(C)[C@@H](C(C)C)C(=O)O[C@@H]2C)c/c1=N/Cc1ccc(Cl)c(Cl)c1	7
CCCCNc1c(C(=O)N[C@@H]2C(=O)N[C@H](C(C)C)C(=O)N3CCC[C@H]3C(=O)N(C)CC(=O)N(C)[C@@H](C(C)C)C(=O)O[C@@H]2C)c2nc3c(C(=O)N[C@@H]4C(=O)N[C@H](C(C)C)C(=O)N5CCC[C@H]5C(=O)N(C)CC(=O)N(C)[C@@H](C(C)C)C(=O)O[C@@H]4C)ccc(C)c3oc-2c(C)c1=O	0.2
COc1cc(C(=O)N[C@@H]2C(=O)N[C@H](C(C)C)C(=O)N3CCC[C@H]3C(=O)N(C)CC(=O)N(C)[C@@H](C(C)C)C(=O)O[C@@H]2C)c2nc3c(C(=O)N[C@@H]4C(=O)N[C@H](C(C)C)C(=O)N5CCC[C@H]5C(=O)N(C)CC(=O)N(C)[C@@H](C(C)C)C(=O)O[C@@H]4C)c(N)c(=O)c(C)c-3oc2c1C	5.5
Cc1c2oc3c(C)ccc(C(=O)N[C@@H]4C(=O)N[C@H](C(C)C)C(=O)N5CCC[C@H]5C(=O)N(C)CC(=O)N(C)[C@@H](C(C)C)C(=O)O[C@@H]4C)c3nc-2c(C(=O)N[C@@H]2C(=O)N[C@H](C(C)C)C(=O)N3CCC[C@H]3C(=O)N(C)CC(=O)N(C)[C@@H](C(C)C)C(=O)O[C@@H]2C)c(NCCCCCCCCN)c1=O	0.3
CCCCCNc1c(C(=O)N[C@@H]2C(=O)N[C@H](C(C)C)C(=O)N3CCC[C@H]3C(=O)N(C)CC(=O)N(C)[C@@H](C(C)C)C(=O)O[C@@H]2C)c2nc3c(C(=O)N[C@@H]4C(=O)N[C@H](C(C)C)C(=O)N5CCC[C@H]5C(=O)N(C)CC(=O)N(C)[C@@H](C(C)C)C(=O)O[C@@H]4C)ccc(C)c3oc-2c(C)c1=O	0
Cc1c2oc3c(C)c(O)c(N)c(C(=O)N[C@@H]4C(=O)N[C@H](C(C)C)C(=O)N5CCC[C@H]5C(=O)N(C)CC(=O)N(C)[C@@H](C(C)C)C(=O)O[C@@H]4C)c3nc-2c(C(=O)N[C@@H]2C(=O)N[C@H](C(C)C)C(=O)N3CCC[C@H]3C(=O)N(C)CC(=O)N(C)[C@@H](C(C)C)C(=O)O[C@@H]2C)c/c1=N/Cc1ccccc1	6.6
Cc1c2oc3c(C)c(O)c(N)c(C(=O)N[C@@H]4C(=O)N[C@H](C(C)C)C(=O)N5CCC[C@H]5C(=O)N(C)CC(=O)N(C)[C@@H](C(C)C)C(=O)O[C@@H]4C)c3nc-2c(C(=O)N[C@@H]2C(=O)N[C@H](C(C)C)C(=O)N3CCC[C@H]3C(=O)N(C)CC(=O)N(C)[C@@H](C(C)C)C(=O)O[C@@H]2C)c/c1=N/Cc1ccc[nH]1	15.8
Cc1c2oc3c(C)c(O)c(N)c(C(=O)N[C@@H]4C(=O)N[C@H](C(C)C)C(=O)N5CCC[C@H]5C(=O)N(C)CC(=O)N(C)[C@@H](C(C)C)C(=O)O[C@@H]4C)c3nc-2c(C(=O)N[C@@H]2C(=O)N[C@H](C(C)C)C(=O)N3CCC[C@H]3C(=O)N(C)CC(=O)N(C)[C@@H](C(C)C)C(=O)O[C@@H]2C)cc1=O	6.7
CCCCCCCCC/N=c1/cc(C(=O)N[C@@H]2C(=O)N[C@H](C(C)C)C(=O)N3CCC[C@H]3C(=O)N(C)CC(=O)N(C)[C@@H](C(C)C)C(=O)O[C@@H]2C)c2nc3c(C(=O)N[C@@H]4C(=O)N[C@H](C(C)C)C(=O)N5CCC[C@H]5C(=O)N(C)CC(=O)N(C)[C@@H](C(C)C)C(=O)O[C@@H]4C)c(N)c(O)c(C)c3oc-2c1C	1.1
CCCCCCOc1cc(C(=O)N[C@@H]2C(=O)N[C@H](C(C)C)C(=O)N3CCC[C@H]3C(=O)N(C)CC(=O)N(C)[C@@H](C(C)C)C(=O)O[C@@H]2C)c2nc3c(C(=O)N[C@@H]4C(=O)N[C@H](C(C)C)C(=O)N5CCC[C@H]5C(=O)N(C)CC(=O)N(C)[C@@H](C(C)C)C(=O)O[C@@H]4C)c(N)c(=O)c(C)c-3oc2c1C	1
CCCCCCCCCCCNc1c(C(=O)N[C@@H]2C(=O)N[C@H](C(C)C)C(=O)N3CCC[C@H]3C(=O)N(C)CC(=O)N(C)[C@@H](C(C)C)C(=O)O[C@@H]2C)c2nc3c(C(=O)N[C@@H]4C(=O)N[C@H](C(C)C)C(=O)N5CCC[C@H]5C(=O)N(C)CC(=O)N(C)[C@@H](C(C)C)C(=O)O[C@@H]4C)ccc(C)c3oc-2c(C)c1=O	0
Cc1c2oc3c(C)c(O)c(N)c(C(=O)N[C@@H]4C(=O)N[C@H](C(C)C)C(=O)N5CCC[C@H]5C(=O)N(C)CC(=O)N(C)[C@@H](C(C)C)C(=O)O[C@@H]4C)c3nc-2c(C(=O)N[C@@H]2C(=O)N[C@H](C(C)C)C(=O)N3CCC[C@H]3C(=O)N(C)CC(=O)N(C)[C@@H](C(C)C)C(=O)O[C@@H]2C)c/c1=N/Cc1cccc(Oc2ccccc2)c1	5.3
